Measurements gathered from unrelated publications.
Compare with care: the assays were run in different laboratories.
Target: Protein-tyrosine kinase 2-beta (PTK2B, Homo sapiens, UniProt Q14289)

CCN(CC)CCNC(=O)c1c(C)[nH]c(/C=C2\C(=O)Nc3ccc(F)cc32)c1C — remaining activity (enzyme activity; inhibitor; 0.1 µM): 86%
O=C(Nc1cnn(-c2csc(C(=O)NC3COC3)c2)c1)Nc1c(F)cccc1Cl — remaining activity (enzyme activity; inhibitor; 5 µM): 91%
Cc1c(NC(=O)c2cc(C(N)=O)nc3cc(F)ccc23)c(C(F)(F)F)nn1Cc1ccc(C(C)(C)C)cc1 — remaining binding (cell-free assay; competition with immobilised ligand; 1 µM): 92%
COc1cc2nccc(Oc3ccc(NC(=O)c4c5n(n(-c6ccc(F)cc6)c4=O)CCCC5)cc3)c2cc1OC — inhibition (enzyme activity; inhibitor; 0.1 µM): 0%
Cc1ccc(C(=O)Nc2ccc(CN3CCN(C)CC3)c(C(F)(F)F)c2)cc1C#Cc1cnc2cccnn12 — remaining activity (enzyme activity; inhibitor; 23.5 nM): 45%
CO[C@@H](C)c1c(Nc2ccc([C@H](N(C)C(=O)C3CCS(=O)(=O)CC3)C(F)(F)F)cc2)cnc2cc(Cl)nn12 — remaining binding (cell-free assay; competition with immobilised ligand; 1 µM): 83%
COc1cc2c(N3CCN(C(=O)Nc4ccc(OC(C)C)cc4)CC3)ncnc2cc1OCCCN1CCCCC1 — remaining signal (cell-free assay; 0.5 µM): 99.3%
CNC(=O)c1cc2c(Oc3ccc(NC(=O)C4(C(=O)Nc5ccc(F)cc5)CC4)cc3)ccnc2cc1OC — inhibition (enzyme activity; inhibitor; radiometric; 1 µM): 79%
Cc1nc(C2CCN(C(=O)c3ccc(OC(F)(F)F)cc3N)CC2)c2ncc(N3CCN(C)CC3)cc2n1 — remaining binding (cell-free assay; competition with immobilised ligand; 1 µM): 100%
CC(C)(O)[C@H]1CC[C@H](Nc2ccc3ncc(-c4cccc(C(F)(F)F)c4)n3n2)CC1 — remaining activity (enzyme activity; inhibitor; 1 µM): 94.4%
O=C1Nc2ccc(Cl)cc2C1=Cc1cc(Cl)c(O)c(Cl)c1 — remaining signal (cell-free assay; 0.5 µM): 96.7%
Cc1ccc(Nc2nccc(N(C)c3ccc4c(C)n(C)nc4c3)n2)cc1S(N)(=O)=O — inhibition (enzyme activity; inhibitor; 0.3 µM): 6%
Nc1ncnc2occ(-c3ccc(NC(=O)Nc4cc(C(F)(F)F)ccc4F)cc3)c12 — remaining signal (cell-free assay; inhibitor; 20 µM): 2.8%
N#CCCc1ccc2c(c1)-c1[nH]c3ccc([N+](=O)[O-])cc3c1CC(=O)N2 — remaining signal (cell-free assay; 0.5 µM): 62.9%
Cc1cnc(NC2CCOCC2)nc1-n1cnc(C(=O)NC(CN)c2cc(F)cc(Cl)c2)c1 (stereo not shown) — remaining activity (enzyme activity; inhibitor; radiometric; 1 µM): 99%
Cc1cc(NC(=O)c2cccc3cc(-c4cccc5[nH]nc(N)c45)ccc23)ccc1F — activity vs control (enzyme activity; inhibitor; 0.1 µM): 113%
CN(c1ccnc(CNc2nc(Nc3ccc4c(c3)CC(=O)N4)ncc2C(F)(F)F)n1)S(C)(=O)=O — remaining binding (cell-free assay; competition with immobilised ligand; 1 µM): 59%
CNC(=O)c1cc(Oc2ccc(NC(=O)Nc3ccc(Cl)c(C(F)(F)F)c3)cc2)ccn1 — inhibition (enzyme activity; inhibitor; 0.3 µM): -3%
CN([C@@H]1CCc2c(CC(=O)O)c3cc(S(C)(=O)=O)ccc3n2C1)S(=O)(=O)c1ccc(F)cc1 — remaining binding (cell-free assay; competition with immobilised ligand; 1 µM): 100%
CCN(CC)CCNC(=O)c1c(C)[nH]c(/C=C2\C(=O)Nc3ccc(F)cc32)c1C — inhibition (enzyme activity; inhibitor; 0.3 µM): 59%
CC/C(=N\NC(=O)NCc1cccc(O)c1)c1ccc(O)c(C)c1O — inhibition (enzyme activity; inhibitor; 0.1 µM): -0.1%
FC(F)(F)c1ccc2c(c1)nc(-c1cccnc1)n2C1CC1 — remaining binding (cell-free assay; competition with immobilised ligand; 1 µM): 100%
CC(C)(C)c1nc(-c2cccc(NS(=O)(=O)c3c(F)cccc3F)c2F)c(-c2ccnc(N)n2)s1 — remaining activity (enzyme activity; inhibitor; radiometric; 1 µM): 109%
Cc1noc([C@H]2C[C@@H](c3ccc(C(F)(F)F)cc3)CN(C(=O)N3CCS(=O)(=O)C3)C2)n1 — remaining binding (cell-free assay; competition with immobilised ligand; 1 µM): 100%
COc1cc2ncnc(Nc3ccc(F)c(Cl)c3)c2cc1OCCCN1CCOCC1 — remaining signal (cell-free assay; 0.5 µM): 98.9%
COc1cc2ncnc(Nc3ccc(Oc4ccccc4)c(C)c3C)c2cc1OC — inhibition (enzyme activity; inhibitor; 1 µM): 1%
O=C(N1CCS(=O)(=O)CC1)N1C[C@H](c2ccc(OC(F)(F)F)cc2)C[C@H](c2nc(C3CC3)no2)C1 — remaining binding (cell-free assay; competition with immobilised ligand; 1 µM): 99%
Cc1[nH]c(/C=C2\C(=O)Nc3ccc(F)cc32)c(C)c1C(=O)N[C@H]1CCN(C(=O)N(C)C)C1 — remaining activity (enzyme activity; inhibitor; 1 µM): 75%
